Measured values: publication PMC11406655 (Therapeutic Advances in Hematology, 2024)
Where “and” joins values, the source holds several entries; their conditions need not be identical. Equal values may be shown once.

Experiments:
Type in all cases: in vivo, human
[1] = system: patients with relapsed and/or refractory MDS, CMML, or AML; assay: Safety: adverse events, dose-limiting toxicities and deaths; details: Total
Summary of the method: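 Open-label, multicenter part 1 in adults with relapsed/refractory MDS, CMML or secondary AML. The 300 mg dose-expansion cohort took the test compound orally once daily with water only, at about the same time (±4 h), on every day of 28-day cycles. Deaths were split into ⩽30 days or >30 days after the last dose. The analysis covered all patients given at least one dose.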

[2] = system: symmetrical dimethylarginine (SDMA) in bone marrow biopsies; assay: SDMA in bone marrow biopsies by immunohistochemistry; details: for Mean percentage decrease in SDMA in bone marrow biopsies: after 29 days of treatment
Summary of the method: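 Adults with relapsed/refractory MDS, CMML or secondary AML took the test compound orally once daily (400 or 300 mg) with water only, every day of 28-day cycles. Bone marrow biopsies were taken predose and 29 days after treatment began, formalin-fixed and paraffin-embedded. SDMA loss was assessed by immunohistochemistry.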

[3] = system: patients with relapsed and/or refractory MDS, CMML, or AML; assay: Clinical response per International Working Group criteria, PFS and OS
[4] = Plasma pharmacokinetics of GSK3326595

CC(=O)N1CCC(Nc2cc(C(=O)NC[C@H](O)CN3CCc4ccccc4C3)ncn2)CC1 [GSK3326595]
GSK3326595-related TEAE: Fatigue ([1]; N = 30): 6 (20%) n (%) and 6 (20) n (%)
GSK3326595-related TEAE: Nausea ([1]; N = 30): 6 (20%) n (%) and 6 (20) n (%)
GSK3326595-related TEAE: Neutrophil count decreased ([1]; N = 30): 4 (13%) n (%) and 4 (13) n (%)
GSK3326595-related TEAE: Thrombocytopenia ([1]; N = 30): 3 (10%) n (%) and 3 (10) n (%)
Patients who died during the study ([1]; N = 30): 83%
SAE: anemia ([1]; N = 30): 3 (10%) n (%)
SAE: febrile neutropenia ([1]; N = 30): 5 (17%) n (%)
SAE: pneumonia ([1]; N = 30): 4 (13%) n (%)
SAE: sepsis ([1]; N = 30): 8 (27%) n (%)
SAE: thrombocytopenia ([1]; N = 30): 3 (10%) n (%)
TEAE with maximum grade of 3 or 4: anemia ([1]; N = 30): 8 (27%) n (%)
TEAE with maximum grade of 3 or 4: decreased neutrophil count ([1]; N = 30): 7 (23%) n (%)
TEAE with maximum grade of 3 or 4: decreased platelet count ([1]; N = 30): 11 (37%) n (%)
TEAE with maximum grade of 3 or 4: dyspnea ([1]; N = 30): 4 (13%) n (%)
TEAE with maximum grade of 3 or 4: fatigue ([1]; N = 30): 4 (13%) n (%)
TEAE with maximum grade of 3 or 4: febrile neutropenia ([1]; N = 30): 6 (20%) n (%)
TEAE with maximum grade of 3 or 4: hypotension ([1]; N = 30): 4 (13%) n (%)
TEAE with maximum grade of 3 or 4: pneumonia ([1]; N = 30): 6 (20%) n (%)
TEAE with maximum grade of 3 or 4: thrombocytopenia ([1]; N = 30): 5 (17%) n (%)
TEAE: AE leading to dose interruption ([1]; N = 30): 20 (67) n (%)
TEAE: AE leading to dose reduction ([1]; N = 30): 6 (20) n (%)
TEAE: AE leading to study treatment withdrawn ([1]; N = 30): 7 (23) n (%)
TEAE: Anemia ([1]; N = 30): 10 (33%) n (%) and 10 (33) n (%)
TEAE: Any AE ([1]; N = 30): 30 (100) n (%)
TEAE: Any SAE ([1]; N = 30): 23 (77) n (%)
TEAE: Decreased appetite ([1]; N = 30): 9 (30%) n (%) and 9 (30) n (%)
TEAE: Decreased platelet count ([1]; N = 30): 12 (40%) n (%) and 12 (40) n (%)
TEAE: Diarrhea ([1]; N = 30): 13 (43%) n (%) and 13 (43) n (%)
TEAE: Dysgeusia ([1]; N = 30): 10 (33%) n (%) and 10 (33) n (%)
TEAE: Dyspnea ([1]; N = 30): 11 (37%) n (%) and 11 (37) n (%)
TEAE: Fatal SAE ([1]; N = 30): 14 (47) n (%)
TEAE: Fatigue ([1]; N = 30): 13 (43%) n (%) and 13 (43) n (%)
TEAE: Nausea ([1]; N = 30): 9 (30%) n (%) and 9 (30) n (%)
TEAE: thrombocytopenia ([1]; N = 30): 5 (17%) n (%)
Treatment-related SAE: decreased neutrophil count ([1]; N = 30): 3 (10%) n (%)
Study treatment discontinued due to sepsis ([1]; N = 30, n = 2): 7%
Mean percentage decrease in SDMA in bone marrow biopsies ([2]; 300-mg cohort, 7 patients): 84.63%
Mean percentage decrease in SDMA in bone marrow biopsies ([2]; 400-mg cohort, 4 patients): 85.75%
Maximum observed decrease in tumor SDMA ([2]; day 29, 300-mg cohort): 97.8%
Maximum observed decrease in tumor SDMA ([2]; day 29, 400-mg cohort): 100%
Best overall response: CR ([3]; 300 mg once daily oral, n = 17): 0 n (%)
Best overall response: Disease progression ([3]; 300 mg once daily oral, n = 17): 9 (53) n (%)
Best overall response: HI ([3]; 300 mg once daily oral, n = 17): 0 n (%)
Best overall response: Not evaluable ([3]; 300 mg once daily oral, n = 17): 3 (18) n (%)
Best overall response: PR ([3]; 300 mg once daily oral, n = 17): 0 n (%)
Best overall response: SD ([3]; 300 mg once daily oral, n = 17): 4 (24) n (%)
Best overall response: SD lasting <8 weeks ([3]; 300 mg once daily oral, n = 17): 2 (12) n (%)
Best overall response: SD lasting ⩾8 weeks ([3]; 300 mg once daily oral, n = 17): 2 (12) n (%)
Best overall response: mCR ([3]; 300 mg once daily oral, n = 17): 1 (6) n (%)
Clinical benefit rate (CR + mCR + PR + SD ⩾8 weeks + HI) ([3]; 300 mg once daily oral, n = 17): 3 (18) n (%)
Overall response rate (CR + mCR + PR) ([3]; 300 mg once daily oral, n = 17): 1 (6) n (%)
Best overall response: CR ([3]; 400 mg once daily oral, n = 13): 0 n (%)
Best overall response: Disease progression ([3]; 400 mg once daily oral, n = 13): 4 (31) n (%)
Best overall response: HI ([3]; 400 mg once daily oral, n = 13): 0 n (%)
Best overall response: Not evaluable ([3]; 400 mg once daily oral, n = 13): 4 (31) n (%)
Best overall response: PR ([3]; 400 mg once daily oral, n = 13): 0 n (%)
Best overall response: SD ([3]; 400 mg once daily oral, n = 13): 5 (38) n (%)
Best overall response: SD lasting <8 weeks ([3]; 400 mg once daily oral, n = 13): 3 (23) n (%)
Best overall response: SD lasting ⩾8 weeks ([3]; 400 mg once daily oral, n = 13): 2 (15) n (%)
Best overall response: mCR ([3]; 400 mg once daily oral, n = 13): 0 n (%)
Clinical benefit rate (CR + mCR + PR + SD ⩾8 weeks + HI) ([3]; 400 mg once daily oral, n = 13): 2 (15) n (%)
Duration of complete marrow remission ([3]; 1 patient, plain language summary): approximately 8 months
Clinical benefit rate (CR + mCR + PR + SD ⩾8 weeks + HI) ([3]; Total, 400 or 300 mg once daily oral, N = 30): 5 (17) n (%)
Best overall response: CR ([3]; Total, N = 30): 0 n (%)
Best overall response: Disease progression ([3]; Total, N = 30): 13 (43) n (%)
Best overall response: HI ([3]; Total, N = 30): 0 n (%)
Best overall response: Not evaluable ([3]; Total, N = 30): 7 (23) n (%)
Best overall response: PR ([3]; Total, N = 30): 0 n (%)
Best overall response: SD ([3]; Total, N = 30): 9 (30) n (%)
Best overall response: SD lasting <8 weeks ([3]; Total, N = 30): 5 (17) n (%)
Best overall response: SD lasting ⩾8 weeks ([3]; Total, N = 30): 4 (13%) n (%) and 4 (13) n (%)
Best overall response: mCR ([3]; Total, N = 30): 1 (3%) n (%) and 1 (3) n (%)
Overall response rate (CR + mCR + PR) ([3]; Total, N = 30): 1 (3) n (%)
Patients meeting CBR criteria ([3]; Total, N = 30): 17%
Patients not evaluable ([3]; Total, N = 30): 23%
Patients with disease progression while on study treatment ([3]; Total, N = 30): 43%
Duration of mCR ([3]; one patient with MDS, 300-mg cohort): 245 days
Dose proportionality of exposure ([4]; 300 and 400 mg): dose-proportional
half-life ([4]; human, plasma, po, 400 mg): 4 to 6 h
Tmax ([4]; human, plasma, po, 400 mg, Tmax, 300 and 400 mg once daily): ~2 h
